One assay relates to Bcap37. Briefly: Cytotoxicity against human Bcap37 cells after 48 hrs by MTT assay. In kind it is functional, cell-based. The following applies: Bcap37, 48 h. In a few lines:
(§1)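 Cells were grown to log phase in RPMI 1640 with 10% FBS and seeded at 3×10^4 cells/mL. After 24 h preincubation (37 °C, 5% CO2) they were exposed 48 h to preset concentrations, 6 wells each; vehicle 0.1% DMSO, 5-fluorouracil as reference. MTT (2.5 mg/mL in PBS) for 4 h, formazan dissolved in DMSO, A570 read. IC50 taken at 50% survival; mean ± SD of three experiments in triplicate.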
(In general: Formazan colour is commonly taken as a measure of viable cells.)

A short description of assay [1]: Cytotoxicity against human SGC7901 cells after 48 hrs by MTT assay. The assay is classed as functional, cell-based. Conditions: SGC-7901, 48 h. In a few lines:
as §1

In assay [2] the test system is MGC-803. Briefly: Cytotoxicity against human MGC803 cells after 48 hrs by MTT assay. In kind it is functional, cell-based. The following applies: MGC-803, 48 h. In a few lines:
as §1

For assay [3], the target named is Telomerase reverse transcriptase (Homo sapiens, UniProt O14746). The assay is described as follows: Inhibition of telomerase in human MGC803 cells after 24 hrs by TRAP-PCR-ELISA. The assay is classed as cell-based, MGC-803. (ELISA stands for enzyme-linked immunosorbent assay.)
Assay [4] concerns MGC-803. The assay is described as follows: Cell cycle arrest in human MGC803 cells assessed as accumulation at G1 phase at 3 uM after 48 hrs by propidium iodide staining-based flow cytometry (reference value: 62.91%). In kind it is functional. A general note: In flow cytometry, cells or beads pass a laser one at a time.
The test system of assay [5] is MGC-803. The assay is described as follows: Cell cycle arrest in human MGC803 cells assessed as accumulation at G2 phase at 3 uM after 48 hrs by propidium iodide staining-based flow cytometry (reference value: 6.7%). In kind it is functional.
The subject of assay [6] is MGC-803. Briefly: Cell cycle arrest in human MGC803 cells assessed as accumulation at S phase at 3 uM after 48 hrs by propidium iodide staining-based flow cytometry (reference value: 30.38%). In kind it is functional.

Each structure is given as a SMILES string.

Telomerase reverse transcriptase, sequence (O14746 whole entry): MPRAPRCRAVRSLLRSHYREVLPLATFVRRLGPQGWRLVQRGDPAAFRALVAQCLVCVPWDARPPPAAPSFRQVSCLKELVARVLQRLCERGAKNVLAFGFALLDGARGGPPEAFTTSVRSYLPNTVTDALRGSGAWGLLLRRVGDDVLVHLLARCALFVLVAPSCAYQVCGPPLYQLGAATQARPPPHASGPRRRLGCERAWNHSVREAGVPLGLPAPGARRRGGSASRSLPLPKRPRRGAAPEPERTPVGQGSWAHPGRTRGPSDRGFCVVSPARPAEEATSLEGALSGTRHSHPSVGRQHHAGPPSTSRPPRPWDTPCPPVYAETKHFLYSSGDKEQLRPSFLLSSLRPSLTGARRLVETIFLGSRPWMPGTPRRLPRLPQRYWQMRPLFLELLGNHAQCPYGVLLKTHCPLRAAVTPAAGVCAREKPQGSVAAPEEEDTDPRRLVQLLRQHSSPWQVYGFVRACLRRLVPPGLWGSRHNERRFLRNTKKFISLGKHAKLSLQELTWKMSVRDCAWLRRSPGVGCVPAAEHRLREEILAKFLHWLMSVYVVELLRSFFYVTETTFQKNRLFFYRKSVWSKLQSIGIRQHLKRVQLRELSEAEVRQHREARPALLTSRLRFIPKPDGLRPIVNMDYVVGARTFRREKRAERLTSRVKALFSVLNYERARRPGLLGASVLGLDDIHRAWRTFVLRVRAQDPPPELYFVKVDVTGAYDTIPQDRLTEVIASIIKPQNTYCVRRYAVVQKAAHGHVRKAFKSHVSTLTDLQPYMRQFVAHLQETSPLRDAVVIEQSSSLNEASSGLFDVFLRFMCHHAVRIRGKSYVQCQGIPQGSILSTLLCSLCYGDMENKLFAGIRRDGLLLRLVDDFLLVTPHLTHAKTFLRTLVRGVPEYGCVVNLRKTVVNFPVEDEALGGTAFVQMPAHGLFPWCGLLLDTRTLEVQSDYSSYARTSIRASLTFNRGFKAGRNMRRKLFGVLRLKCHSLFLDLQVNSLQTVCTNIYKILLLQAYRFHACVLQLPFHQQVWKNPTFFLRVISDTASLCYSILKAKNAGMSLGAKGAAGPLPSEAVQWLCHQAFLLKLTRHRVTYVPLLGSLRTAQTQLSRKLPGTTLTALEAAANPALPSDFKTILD

As to `O=c1[nH]cc(F)c(=O)[nH]1` [FLUOROURACIL], the IC50 (in general, the midpoint of a concentration-inhibition curve) in the assay on Bcap37 was found to be 5.18 µM; in assay [1], 6.56 µM.
Consider `CCCc1nn(C)c(C(N)=O)c1NC(=O)c1cc(OC)c(OC)cc1OC`, for which the IC50 in the assay on MGC-803 [2] is 29.5 µM; in assay [3], 12.2 µM; in the assay with Bcap37 it was 33.5 µM; in assay [1], 34.8 µM.
For the molecule `CCCc1nn(C)c(C(N)=O)c1NC(=O)/C=C/c1cc(OC)c(OC)c(OC)c1`, the IC50 was found to be 4.24 µM in the assay with MGC-803 [2], 3.49 µM in assay [3], 55.7 µM in the assay on Bcap37 and 12.8 µM in assay [1].
For `CCCc1nn(C)c(C(N)=O)c1NC(=O)/C=C/c1ccccc1`, in that order: 3.44 µM, 1.98 µM, 46.7 µM and 8.11 µM.
As to `CCCc1nn(C)c(C(N)=O)c1NC(=O)/C=C/c1ccco1`, the IC50 with MGC-803 [2] is 3.01 µM; in assay [3], 1.02 µM; in the assay on Bcap37, 10.5 µM; in assay [1], 8.3 µM. Further, the Activity with MGC-803 [4] amounted to 59.82%; in the assay with MGC-803 [5] it was 2.46%; in the assay on MGC-803 [6] it was 42.2%.
`CCCc1nn(C)c2c(=O)[nH]c(/C=C/c3ccco3)nc12`: the IC50 in the assay on MGC-803 [2] amounted to 7.14 µM; in assay [3] it was 15.2 µM; in the assay on Bcap37, 28.7 µM; in assay [1], 10.3 µM.
For `CCCc1nn(C)c(C(N)=O)c1NC(=O)c1cc(OC)c(OC)c(OC)c1`, in that order: 4.57 µM, 7.87 µM, 40.4 µM and 13.4 µM.
As for `CCCc1nn(C)c2c(=O)[nH]c(/C=C/c3cc(OC)c(OC)c(OC)c3)nc12`, the IC50 stood at 32.8 µM in the assay with MGC-803 [2], 19 µM in assay [3], 37.4 µM with Bcap37 and 25.7 µM in assay [1].
On to `CCCc1nn(C)c2c(=O)[nH]c(/C=C/c3ccccc3)nc12`, for which the IC50 in the assay with MGC-803 [2] is 22.6 µM; in the assay on Bcap37, 45.3 µM; in assay [1] it was 17.2 µM.

The values are drawn from ChEMBL document CHEMBL3396961, “Novel pyrazole-5-carboxamide and pyrazole-pyrimidine derivatives: synthesis and anticancer activity” (Eur J Med Chem, 2015).
